Data from ChEMBL document CHEMBL3351576, “Five new quassinoids and cytotoxic constituents from the roots of Eurycoma longifolia” (Bioorg Med Chem Lett, 2014).

Assays:
A549 [1] = assay: Cytotoxicity against human A549 cells assessed as cell viability at 1 uM by SRB assay; assay type: functional; conditions: read-out: Activity
Procedure, shortened: (§1)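 Modified sulforhodamine B (SRB) protein-stain assay. Each human cancer line was exposed to 1, 10 and 100 µM of each isolated root constituent. The read-out is relative cell viability (%), reported as mean ± error.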

A549 [2] = assay: Cytotoxicity against human A549 cells assessed as cell viability at 10 uM by SRB assay; assay type: functional; conditions: read-out: Activity; procedure, shortened: as §1
A549 [3] = assay: Cytotoxicity against human A549 cells assessed as cell viability at 100 uM by SRB assay; assay type: functional; conditions: read-out: Activity; procedure, shortened: as §1
HeLa [4] = assay: Cytotoxicity against human HeLa cells assessed as cell viability at 1 uM by SRB assay; assay type: functional; conditions: read-out: Activity; procedure, shortened: as §1
HeLa [5] = assay: Cytotoxicity against human HeLa cells assessed as cell viability at 10 uM by SRB assay; assay type: functional; conditions: read-out: Activity; procedure, shortened: as §1
HeLa [6] = assay: Cytotoxicity against human HeLa cells assessed as cell viability at 100 uM by SRB assay; assay type: functional; conditions: read-out: Activity; procedure, shortened: as §1
HeLa [7] = assay: Cytotoxicity against human HeLa cells by SRB assay; assay type: functional, cell-based

SMILES | viability at 1 µM (A549 [1]) | viability at 10 µM (A549 [2]) | viability at 100 µM (A549 [3]) | viability at 1 µM (HeLa [4]) | viability at 10 µM (HeLa [5]) | viability at 100 µM (HeLa [6]) | IC50 (HeLa [7])
CC1=CC(=O)[C@@H](O)[C@]2(C)[C@H]3[C@@H](O)[C@H](O)[C@H](C)[C@]4(O)[C@@H](O)C(=O)O[C@H](C[C@@H]12)[C@]34C | 99.5% | 86.4% | 43.3% | 101% | 71.6% | 21% | 48.2 µM
CC1=CC(=O)O[C@H]1[C@@]1(C)C[C@H]2OC(=O)[C@H](O)[C@@]3(O)[C@@H](C)C(=O)C(O)=C1[C@@]23CO | 102% | 104% | 103% | 102% | 103% | 106% | 
CC1=CC(=O)O[C@H]1[C@@]1(C)C[C@H]2OC(=O)[C@H](O)[C@@]3(O)[C@H](C)C(=O)C(O)=C1[C@@]23CO | 101% | 104% | 104% | 102% | 104% | 106% | 
C=C1C(=O)C(O)=C2[C@@](C)([C@@H]3OC(=O)C=C3C)C[C@H]3OC(=O)[C@H](O)[C@]1(O)[C@@]23CO | 100% | 102% | 100% | 102% | 104% | 101% | 
C[C@H]1[C@H]2OC(=O)[C@@H]1[C@]1(C)C(=O)C=C3[C@@](C)(O)C[C@H](O)[C@@H](O)[C@]3(C)C1[C@H]2O (some centres not stated) | 96.6% | 102% | 101% | 101% | 102% | 102% | 
CC1=C2C[C@H]3OC(=O)[C@H](O)[C@@]4(O)[C@@H](C)[C@]5(O)C(=O)OC[C@]34C5[C@@]2(C)[C@H](O)[C@@H](O)C1 (some centres not stated) | 103% | 103% | 103% | 106% | 105% | 103% | 
CC1=CC(=O)O[C@H]1[C@@]1(C)C[C@H]2OC(=O)[C@H](O)[C@@]3(O)[C@@H](C)[C@@H](O)[C@H](O)[C@H]1[C@@]23C | 102% | 102% | 100% | 104% | 104% | 103% | 
CC1=CC(=O)[C@@H](O)[C@]2(C)[C@H]3[C@]4(O)OC[C@@]35[C@@H](C[C@@H]12)OC(=O)[C@H](O)[C@@]5(O)[C@]1(CO1)[C@H]4O | 96.2% | 102% | 99.1% | 101% | 101% | 61.7% | 
C=C1C[C@H](O)[C@@H](O)[C@]2(C)[C@H]3[C@@H](O)[C@H](O)[C@H](C)[C@@H]4C(=O)O[C@H]([C@H](O)[C@@H]12)[C@]34C | 96.8% | 101% | 101% | 99.7% | 101% | 98.7% | 
CC1=CC(=O)[C@@H](O)[C@]2(C)[C@H]3[C@@H](O)[C@H](O)[C@H](C)[C@]4(O)[C@@H](O)C(=O)O[C@H](C[C@@]12O)[C@]34C | 99.8% | 101% | 99.3% | 101% | 103% | 100% | 
COc1cccc2c1C(=O)c1c(O)c3c(c(O)c1C2=O)C[C@@](O)(C(=O)CO)C[C@@H]3O[C@H]1C[C@H](N)[C@@H](O)[C@H](C)O1 [EPIRUBICIN] |  | 0.61% |  |  | 24.3% |  | 
CC1=CC(=O)[C@@H](O)[C@@]2(C)[C@H]1CC(=O)[C@@]1(C)[C@H]3C(=O)O[C@H]([C@@H]3C)[C@H](O)[C@@H]12 [EURYCOMALACTONE] | 101% | 71.5% | 41.5% | 105% | 77.7% | 44.5% | 
C=C1[C@@H](O)[C@@]2(O)OC[C@]34[C@H]2[C@@]2(C)[C@H](O)C(=O)C=C(C)[C@@H]2C[C@H]3OC(=O)[C@H](O)[C@@]14O [EURYCOMANONE] | 96.8% | 101% | 87.2% | 101% | 97.5% | 47% | 
CC1=CC(=O)[C@@H](O)[C@@]2(C)[C@H]1[C@@H](O)[C@H]1OC(=O)C3[C@@H](C)[C@H](O)[C@H](O)[C@H]2[C@]31C (some centres not stated) [LONGILACTONE] | 99.7% | 99.8% | 66.1% | 101% | 102% | 66.9% | 
CC1=CC(=O)[C@@H](O)[C@]2(C)[C@H]3[C@]4(O)OC[C@@]35[C@@H](C[C@@H]12)OC(=O)[C@H](O)[C@@]5(O)[C@H](C)[C@H]4O [PASAKBUMIN C] | 99.2% | 101% | 99.8% | 99.8% | 102% | 101% | 
